Data published in ChEMBL document CHEMBL1126856, “Azulenic retinoids: novel nonbenzenoid aromatic retinoids with anticancer activity” (1993).
Several values for one entry are separate records, joined by “and”; a condition that tells them apart may be missing. Identical values can stand only once.

Assays:
Format in all cases: functional, Mus musculus
C3H 10T1/2 [1] = assay: Inhibition of neoplastic transformation at a concentration of 10e-6 M
How it was run: (§1)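 C3H10T1/2 cells given 3-MCA (3 μg/mL) for 24 h, then 7 days later continuous retinoid in acetone (final 0.5%), renewed at each weekly medium change, for 4 weeks. Cultures were fixed, stained and scored for type II and III transformed foci; result as foci/dish and % of MCA-treated control. 12 dishes per group.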

C3H 10T1/2 [2] = assay: Inhibition of neoplastic transformation at a concentration of 10e-8 M; parameters: scale not given: the % may be the effect or the level left; how it was run: as §1
C3H 10T1/2 [3] = assay: Tested for toxicity against C3H10T1/2 cell line of murine embryo fibroblasts at 10e-6 M
How it was run: (§2)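 C3H10T1/2 cells plated at clonal density and exposed to retinoid in acetone (0.5%) for 7 days. Plating efficiency was normalized to the MCA-treated (1 day) control plating efficiency.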

C3H 10T1/2 [4] = assay: Tested for toxicity against C3H10T1/2 cell line of murine embryo fibroblasts at 10e-8 M; how it was run: as §2
C3H 10T1/2 [5] = assay: The compound was tested for inhibition of neoplastic transformation, at a concentration of 10e-10 M; parameters: scale not given: the % may be the effect or the level left; how it was run: as §1
C3H 10T1/2 [6] = assay: Toxicity against C3H10T1/2 cell line of murine embryo fibroblasts at 10e-10 M; how it was run: as §2
C3H 10T1/2 [7] = assay: Inhibition of neoplastic transformation was measured by measuring the transformed foci per dish at 10e-6 M; how it was run: as §1
C3H 10T1/2 [8] = assay: Tested for inhibition of neoplastic transformation by measuring the transformed foci per dish at 10e-10 M; how it was run: as §1
C3H 10T1/2 [9] = assay: Tested for inhibition of neoplastic transformation by measuring the transformed foci per dish at 10e-8 M; how it was run: as §1
C3H 10T1/2 [10] = assay: Tested for anticancer activity by measuring the number of communicating cells using gap junctional communication assay at 10e-6 M (P>0.05)
C3H 10T1/2 [11] = assay: Tested for anticancer activity by measuring the number of communicating cells using gap junctional communication assay at 10e-6 M (P>0.001)
C3H 10T1/2 [12] = assay: Tested for anticancer activity by measuring the number of communicating cells using gap junctional communication assay at 10e-6 M
C3H 10T1/2 [13] = assay: Tested for anticancer activity by measuring the number of communicating cells using gap junctional communication assay at 10e-6 M (P>0.01)
C3H 10T1/2 [14] = assay: The compound was tested for inhibition of Neoplastic transformation, at a concentration of 10e-10 M; parameters: scale not given: the % may be the effect or the level left; how it was run: as §1
C3H 10T1/2 [15] = assay: Tested for anticancer activity by measuring the number of communicating cells using gap junctional communication assay at 10*e-6 M (P>0.001)
C3H 10T1/2 [16] = assay: Inhibition of Neoplastic transformation at a concentration of 10*e-6 M; parameters: scale not given: the % may be the effect or the level left; how it was run: as §1
C3H 10T1/2 [17] = assay: Inhibition of Neoplastic transformation at a concentration of 10*e-8 M; parameters: scale not given: the % may be the effect or the level left; how it was run: as §1
C3H 10T1/2 [18] = assay: Tested for toxicity against C3H10T1/2 cell line of murine embryo fibroblasts at 10 e-6 M; how it was run: as §2
C3H 10T1/2 [19] = assay: Tested for toxicity against C3H10T1/2 cell line of murine embryo fibroblasts at 10*e-8 M; how it was run: as §2
C3H 10T1/2 [20] = assay: The compound was tested for inhibition of Neoplastic transformation, at a concentration of 10*e-10 M; parameters: scale not given: the % may be the effect or the level left; how it was run: as §1
C3H 10T1/2 [21] = assay: Toxicity against C3H10T1/2 cell line of murine embryo fibroblasts at 10*e-10 M; how it was run: as §2
C3H 10T1/2 [22] = assay: Inhibition of neoplastic transformation was measured by measuring the transformed foci per dish at 10 e-6 M; how it was run: as §1
C3H 10T1/2 [23] = assay: Tested for inhibition of neoplastic transformation by measuring the transformed foci per dish at 10*e-10 M; how it was run: as §1
C3H 10T1/2 [24] = assay: Tested for inhibition of neoplastic transformation by measuring the transformed foci per dish at 10*e-8 M; how it was run: as §1

Row | Structure (SMILES) | Transformed foci, % of MCA-treated control (C3H 10T1/2 [1]) [%] | Control (C3H 10T1/2 [2]) [%] | Control (C3H 10T1/2 [3]) | Control (C3H 10T1/2 [4]) | Control (C3H 10T1/2 [5]) [%] | Control (C3H 10T1/2 [6]) | Foci/dish (C3H 10T1/2 [7]) | Foci/dish (C3H 10T1/2 [8]) | Foci/dish (C3H 10T1/2 [9]) | also measured
1 | Cc1cc(/C=C/C=C/C(=C\C(=O)O)C(F)(F)F)c2c(C)ccc(C(C)C)cc1-2 | 88 | 88 | 178% | 156% | 88 | 98% | 0.58 | 0.58 | 0.58 | Communicating cells (C3H 10T1/2 [10]): 5.6
2 | O=C(O)c1ccc(/C=C/c2ccc3cccccc2-3)cc1 | 12 | 50 | 67% | 147% | 50 | 129% | 0.08 | 0.33 | 0.33 | Communicating cells (C3H 10T1/2 [11]): 7.4
3 | Cc1ccc2c(/C=C/c3ccc(C(=O)O)cc3)ccc(C(C)C)cc1-2 | 0 | 24 | 66% | 75% | 24 | 75% | 0 | 0.16 | 0.16 | Communicating cells (C3H 10T1/2 [11]): 9.5
4 | Cc1cc(/C=C/c2ccc(CO)cc2)c2c(C)ccc(C(C)C)cc1-2 | 104 | 110 | 84% | 138% | 95 | 129% | 1.09 | 1 | 1.16 | Communicating cells (C3H 10T1/2 [12]): 4.9
5 | CC(/C=C/C=C/c1ccc2cccccc1-2)=C(/F)C(=O)O | 12 | 12 | 78% | 120% | 88 | 113% | 0.08 | 0.58 | 0.08 | Communicating cells (C3H 10T1/2 [13]): 8.8
6 | Cc1cc(/C=C/c2ccc(C(=O)O)cc2)c2c(C)ccc(C(C)C)cc1-2 | 0 | 40 | 67% | 94% | 146 | 119% | 0 | 1.54 | 0.42 | Communicating cells (C3H 10T1/2 [11]): 18.3
7 | CC(/C=C/C=C/c1cc(C)c2cc(C(C)C)ccc(C)c1-2)=C\C=O | 119 | 95 | 125% | 129% | 110 | 115% | 1.25 | 1.16 | 1 | Communicating cells (C3H 10T1/2 [12]): 5.7
8 | C/C(=C\c1ccc(C(=O)O)cc1)c1ccc2c(c1)C(C)(C)CCC2(C)C | 0 | 0 | 80% and 85% | 83% and 91% | 0 | 95% and 96% | 0 | 0 | 0 | Communicating cells (C3H 10T1/2 [11]): 21.2; Control (C3H 10T1/2 [14]): 0%; Communicating cells (C3H 10T1/2 [15]): 18.5
9 | Cc1cc(/C=C/C=C/c2ccc(C(=O)O)cc2)c2c(C)ccc(C(C)C)cc1-2 | 75 | 50 | 98% | 94% | 50 | 89% | 0.5 | 0.33 | 0.33 | Communicating cells (C3H 10T1/2 [12]): 2.9
10 | Cc1ccc(C(C)C)cc2c(C)c(/C=C/c3ccc(C(=O)O)cc3)cc1-2 | 24 | 24 | 84% | 129% | 24 | 96% | 0.16 | 0.16 | 0.16 | Communicating cells (C3H 10T1/2 [13]): 7.2
11 | CC(/C=C/C=C/c1cc(C)c2cc(C(C)C)ccc(C)c1-2)=C\C(=O)O |  |  |  |  |  |  |  |  |  | Control (C3H 10T1/2 [16]): 76%; Control (C3H 10T1/2 [17]): 120%; Control (C3H 10T1/2 [18]): 89.1%; Control (C3H 10T1/2 [19]): 120%; Control (C3H 10T1/2 [20]): 103%; Control (C3H 10T1/2 [21]): 116%; Foci/dish (C3H 10T1/2 [22]): 0.8; Foci/dish (C3H 10T1/2 [23]): 1.08; Foci/dish (C3H 10T1/2 [24]): 1.27; Communicating cells (C3H 10T1/2 [15]): 9.1
12 | Cc1cc(/C=C/c2ccc(C=O)cc2)c2c(C)ccc(C(C)C)cc1-2 | 87 | 166 | 58% | 174% | 143 | 142% | 0.91 | 1.5 | 1.75 | Communicating cells (C3H 10T1/2 [13]): 8.7
13 | CC(/C=C/C=C/c1cc(C)c2cc(C(C)C)ccc(C)c1-2)=C\CO | 112 | 142 | 89% | 120% | 142 | 125% | 1.18 | 1.5 | 1.5 | Communicating cells (C3H 10T1/2 [10]): 8.8
14 | CC(/C=C/c1cc(C)c2cc(C(C)C)ccc(C)c1-2)=C\C=C\C(C)=C\C(=O)O | 75 | 61 | 178% | 151% | 61 | 94% | 0.5 | 0.4 | 0.4 | Communicating cells (C3H 10T1/2 [12]): 1.55
